Molecules are shown by their SMILES. Calls of active or inactive are those of the source. The rule behind the calls is not given here. Some results are limits rather than exact numbers.

Series [1] concerns the target T1, Cytochrome P450 26B1 (Homo sapiens, UniProt Q9NR63).
T1 sequence (Q9NR63 whole entry): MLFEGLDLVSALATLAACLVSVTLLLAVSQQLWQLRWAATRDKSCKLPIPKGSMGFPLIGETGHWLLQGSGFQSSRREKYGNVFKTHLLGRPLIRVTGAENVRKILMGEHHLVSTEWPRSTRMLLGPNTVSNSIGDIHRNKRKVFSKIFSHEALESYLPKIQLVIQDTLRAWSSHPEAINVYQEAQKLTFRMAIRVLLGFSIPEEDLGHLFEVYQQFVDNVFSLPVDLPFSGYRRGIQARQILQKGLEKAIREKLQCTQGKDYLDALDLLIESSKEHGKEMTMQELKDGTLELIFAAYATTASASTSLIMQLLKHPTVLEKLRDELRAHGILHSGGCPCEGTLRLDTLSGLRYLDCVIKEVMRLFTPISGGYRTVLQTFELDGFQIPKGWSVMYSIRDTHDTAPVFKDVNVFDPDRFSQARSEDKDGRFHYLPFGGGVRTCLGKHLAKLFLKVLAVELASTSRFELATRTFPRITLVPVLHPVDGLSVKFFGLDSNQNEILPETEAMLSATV

Series [2] concerns the target T2, Cytochrome P450 26A1 (Homo sapiens, UniProt O43174).
T2 sequence (O43174 whole entry): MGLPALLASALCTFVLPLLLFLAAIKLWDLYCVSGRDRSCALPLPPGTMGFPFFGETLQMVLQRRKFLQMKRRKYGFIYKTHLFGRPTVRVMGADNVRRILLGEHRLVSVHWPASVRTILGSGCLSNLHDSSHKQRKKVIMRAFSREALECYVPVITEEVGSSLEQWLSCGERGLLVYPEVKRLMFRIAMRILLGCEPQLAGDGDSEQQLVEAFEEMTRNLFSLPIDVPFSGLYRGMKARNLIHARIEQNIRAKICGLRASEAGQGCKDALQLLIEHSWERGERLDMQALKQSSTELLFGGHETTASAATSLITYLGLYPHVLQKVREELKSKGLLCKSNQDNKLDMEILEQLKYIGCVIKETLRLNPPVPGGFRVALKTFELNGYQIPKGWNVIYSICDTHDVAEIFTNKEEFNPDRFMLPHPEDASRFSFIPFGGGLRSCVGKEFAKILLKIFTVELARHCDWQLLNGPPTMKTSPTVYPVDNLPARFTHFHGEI

Series [3] concerns the target T3, Retinoic acid receptor alpha (Homo sapiens) (UniProt P10276).
T3 sequence (whole entry): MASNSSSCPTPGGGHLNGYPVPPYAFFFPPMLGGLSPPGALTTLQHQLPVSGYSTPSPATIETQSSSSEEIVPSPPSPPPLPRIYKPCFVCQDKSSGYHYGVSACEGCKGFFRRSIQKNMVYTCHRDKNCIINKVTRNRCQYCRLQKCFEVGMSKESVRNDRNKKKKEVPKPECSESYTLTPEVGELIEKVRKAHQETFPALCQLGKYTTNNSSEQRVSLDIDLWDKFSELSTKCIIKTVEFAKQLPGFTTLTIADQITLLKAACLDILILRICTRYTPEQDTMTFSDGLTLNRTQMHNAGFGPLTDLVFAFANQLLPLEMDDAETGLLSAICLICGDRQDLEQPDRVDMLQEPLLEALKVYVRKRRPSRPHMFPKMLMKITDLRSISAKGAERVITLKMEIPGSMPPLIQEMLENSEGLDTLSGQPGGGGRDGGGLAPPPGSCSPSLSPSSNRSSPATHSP
Put plainly: Activation of human RARalpha at 1 uM by luciferase reporter gene assay. (In general: In a reporter assay the amount or activity of a reporter protein is the signal.)

The target in series [4] is T4, Retinoic acid receptor (Homo sapiens) (UniProt P13631+P10826+P10276). Put plainly: Activation of RAR in human HepG2 cells assessed as upregulation of RARbeta mRNA expression at 1 uM after 24 hrs by RT-PCR method. The format is cell-based. The gist of the method:
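HepG2 cells in DMEM with 10% FBS, 37 °C, 5% CO2, plated 24 h before dosing. Treated 24 h in 2 mL medium at 1 μM in 0.1% DMSO, alongside a 0.1% DMSO vehicle; triplicates. RNA isolated with TRI reagent and cDNA made from 1 μg. TaqMan RT-PCR multiplexed with GAPDH as housekeeping gene; fold change by the C_T method.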

In series [5] the target is T4, Retinoic acid receptor (Homo sapiens). Put plainly: Activation of RAR in human HepG2 cells assessed as upregulation of CYP26A1 mRNA expression at 1 uM after 24 hrs by RT-PCR method. Type of series: cell-based. The gist of the method: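 HepG2 cells kept in DMEM with 10% FBS at 37 °C under 5% CO2. Plated and left to adhere 24 h, then exposed 24 h to 1 μM compound in 0.1% DMSO, with 0.1% DMSO as vehicle control. Triplicate wells. TRI reagent mRNA extraction, cDNA from 1 μg mRNA. CYP26A1 measured by TaqMan RT-PCR multiplexed with GAPDH as housekeeping gene. Fold-difference calculated by the CT method.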

Series [6] addresses T1, Cytochrome P450 26B1. Put plainly: Inhibition of microsomal fraction of human CYP26B1 expressed in Sf9 cells using 9-cis-RA as substrate at 20 uM preincubated for 5 mins followed by NADPH addition measured after 5 mins by HPLC analysis in presence of rat P450 reductase. The gist of the method: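 Sf9 microsomes expressing CYP26B1, 5 pmol, preincubated 10 min at room temperature with 10 pmol E. coli-expressed rat P450 reductase. […] Preincubated 5 min at 37 °C, started with 1 mM NADPH (final), run 5 min. 9-cis-4-OH-RA measured by HPLC; activity expressed relative to solvent control.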

For the next series, the target named is CYP3A4 (Homo sapiens, UniProt P08684). Put plainly: Inhibition of CYP3A4 in human liver microsomes upto 100 uM using midazolam as substrate by LC-MS/MS analysis in presence of NADPH. Type of series: ADME. The following applies: probe midazolam, read-out: Imax. Summed up: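 Human liver microsomes incubated with midazolam as the CYP3A4-selective substrate plus inhibitor in 100 mM potassium phosphate buffer. Reaction started with NADPH and quenched with ice-cold acetonitrile. Product formation measured by LC-MS/MS.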
CYP3A4, sequence (P08684 whole entry): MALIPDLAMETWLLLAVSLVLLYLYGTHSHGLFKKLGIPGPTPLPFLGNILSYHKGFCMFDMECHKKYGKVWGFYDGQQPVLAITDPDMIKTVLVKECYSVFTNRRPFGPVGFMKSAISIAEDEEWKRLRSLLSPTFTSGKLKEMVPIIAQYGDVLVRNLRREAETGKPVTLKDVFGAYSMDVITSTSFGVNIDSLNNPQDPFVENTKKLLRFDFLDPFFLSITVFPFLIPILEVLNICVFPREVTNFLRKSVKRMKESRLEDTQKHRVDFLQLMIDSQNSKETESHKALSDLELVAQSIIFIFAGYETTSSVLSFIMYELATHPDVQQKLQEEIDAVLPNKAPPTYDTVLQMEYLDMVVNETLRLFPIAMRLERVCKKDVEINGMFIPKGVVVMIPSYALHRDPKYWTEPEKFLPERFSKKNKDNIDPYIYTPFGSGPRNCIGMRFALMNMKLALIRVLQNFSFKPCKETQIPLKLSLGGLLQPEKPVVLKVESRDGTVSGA
In general terms: Liver microsomes are vesicles of endoplasmic reticulum, rich in cytochrome P450 enzymes.

Series [7] addresses T2, Cytochrome P450 26A1. Put plainly: Inhibition of CYP26A1-mediated atRA metabolism in human HepG2 cells assessed as atRA level in cell media at 1 uM after 24 hrs by LC/MS-MS analysis (reference value: 0.49 +/- 0.33 nM). Type of series: cell-based. As to conditions: hepg2, 24 h.
Series [8] in a line: Activation of human RARbeta at 1 uM by luciferase reporter gene assay.
The next series concerns the target Cytochrome P450 3A4 (Homo sapiens, UniProt P08684).
The next series concerns the target CYP2D6 (Homo sapiens, UniProt P10635). Put plainly: in vitro. The following applies: human liver microsomes, probe dextromethorphan.
Another series is filed under the species Homo sapiens. Put plainly: Selectivity ratio of IC50 for microsomal fraction of human CYP26B1 to IC50 for microsomal fraction of human CYP26A1.

T4 sequence (P10826 whole entry, looked up, one chain of several): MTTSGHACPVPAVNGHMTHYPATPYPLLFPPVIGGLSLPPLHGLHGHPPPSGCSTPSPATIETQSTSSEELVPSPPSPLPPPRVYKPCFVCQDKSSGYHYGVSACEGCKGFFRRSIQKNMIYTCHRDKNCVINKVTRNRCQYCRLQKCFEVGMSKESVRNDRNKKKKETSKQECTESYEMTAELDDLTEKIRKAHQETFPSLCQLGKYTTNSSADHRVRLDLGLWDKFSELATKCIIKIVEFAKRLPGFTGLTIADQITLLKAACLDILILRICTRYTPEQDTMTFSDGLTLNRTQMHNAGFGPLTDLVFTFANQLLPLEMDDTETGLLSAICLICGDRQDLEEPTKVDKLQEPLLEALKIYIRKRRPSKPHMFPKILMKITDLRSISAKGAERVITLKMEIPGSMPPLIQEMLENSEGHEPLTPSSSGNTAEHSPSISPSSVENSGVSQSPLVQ
T4 sequence (P13631 whole entry, looked up, one chain of several): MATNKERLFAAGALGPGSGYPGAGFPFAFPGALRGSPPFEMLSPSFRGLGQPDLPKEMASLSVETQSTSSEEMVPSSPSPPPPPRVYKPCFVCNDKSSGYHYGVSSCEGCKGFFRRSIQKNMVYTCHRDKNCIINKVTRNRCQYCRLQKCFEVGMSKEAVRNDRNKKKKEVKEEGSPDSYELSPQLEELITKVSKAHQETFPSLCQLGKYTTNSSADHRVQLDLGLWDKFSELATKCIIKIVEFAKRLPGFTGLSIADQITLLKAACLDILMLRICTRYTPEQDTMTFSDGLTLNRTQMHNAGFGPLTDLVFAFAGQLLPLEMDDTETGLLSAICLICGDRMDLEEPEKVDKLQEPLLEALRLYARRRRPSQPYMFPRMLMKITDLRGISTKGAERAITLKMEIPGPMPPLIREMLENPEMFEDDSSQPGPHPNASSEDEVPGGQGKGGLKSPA
Cytochrome P450 3A4, sequence (P08684 whole entry): as the sequence (P08684 whole entry) above
CYP2D6, sequence (P10635 whole entry): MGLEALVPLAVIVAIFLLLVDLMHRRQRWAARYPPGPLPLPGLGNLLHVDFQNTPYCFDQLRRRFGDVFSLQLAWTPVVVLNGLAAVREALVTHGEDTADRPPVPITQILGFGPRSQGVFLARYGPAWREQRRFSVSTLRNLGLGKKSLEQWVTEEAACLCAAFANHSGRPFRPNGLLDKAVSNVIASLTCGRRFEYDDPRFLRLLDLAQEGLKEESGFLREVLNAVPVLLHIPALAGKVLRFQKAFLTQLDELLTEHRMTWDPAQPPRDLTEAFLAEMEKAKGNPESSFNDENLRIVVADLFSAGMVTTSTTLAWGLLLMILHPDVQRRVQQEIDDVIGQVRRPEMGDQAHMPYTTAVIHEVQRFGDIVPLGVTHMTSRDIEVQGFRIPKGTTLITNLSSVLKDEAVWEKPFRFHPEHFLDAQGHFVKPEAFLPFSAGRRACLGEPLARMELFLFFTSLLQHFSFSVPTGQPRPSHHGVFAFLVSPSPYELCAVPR

For the compound `CC1(C)CCC(C)(C)c2cc(C(=O)c3ccc(C(=O)O)cc3)ccc21`, the IC50 against Cytochrome P450 26B1 [1] and against Cytochrome P450 26A1 [2] was more than 25 µM in each case.

With `CC1(C)CCC(C)(C)c2cc(S(=O)(=O)c3ccc(CCC(=O)O)cc3)ccc21`, the IC50 was 6.2 µM at Cytochrome P450 26B1 [1] and more than 5 µM against Cytochrome P450 26A1 [2].

Turning to `CC1(C)CCC(C)(C)c2cc(C3(c4ccc(CCC(=O)O)cc4)SCCS3)ccc21`, the outcome in series [3], in [4] and in series [5] was inactive.

For `CC1(C)CCC(C)(C)c2cc(C3(c4ccc(C(=O)O)cc4)SCCS3)ccc21`, the IC50 at Cytochrome P450 26A1 [2] is 1.3 µM.

Regarding `CC1(C)CCC(C)(C)c2cc(S(=O)(=O)c3ccc(CC(=O)O)cc3)ccc21`, the IC50 at Cytochrome P450 26B1 [1] and against Cytochrome P450 26A1 [2] was more than 5 µM each time.

Turning to `CC1(C)CCC(C)(C)c2cc(C3(c4ccc5cc(C(=O)O)ccc5c4)SCCS3)ccc21`, on Cytochrome P450 26A1 [2], inhibition was half-maximal at 0.06 µM (IC50).

As for `CC1(C)CCC(C)(C)c2cc(C(=O)c3ccc(/C=C/C(=O)O)cc3)ccc21`, the IC50 at Cytochrome P450 26B1 [1] was more than 5 µM; against Cytochrome P450 26A1 [2], 4.7 µM.

In the case of `CC1(C)CCC(C)(C)c2cc(Cc3ccc(CCC(=O)O)cc3)ccc21`, the results for the IC50 against Cytochrome P450 26B1 [1] and against Cytochrome P450 26A1 [2] were 1.7 µM and 1.66 µM, respectively.

With `C=C(c1ccc(C(=O)O)cc1)c1cc2c(cc1C)C(C)(C)CCC2(C)C` [BEXAROTENE], the IC50 on Cytochrome P450 26B1 [1] came to 5.9 µM; at Cytochrome P450 26A1 [2] it was 13.5 µM.

As to `CC1(C)CCC(C)(C)c2cc(Sc3ccc(CC(=O)O)cc3)ccc21`, the IC50 is more than 5 µM at Cytochrome P450 26B1 [1] and 10.6 µM on Cytochrome P450 26A1 [2].

With `CC1(C)CCC(C)(C)c2cc(C(=O)c3ccc(CCC(=O)O)cc3)ccc21`, the IC50 against Cytochrome P450 26B1 [1] and on Cytochrome P450 26A1 [2] was more than 5 µM in each case.

Compound `CC1(C)CCC(C)(C)c2cc(C3(c4ccc(/C=C/C(=O)O)cc4)SCCS3)ccc21` gave an IC50 against Cytochrome P450 26A1 [2] of more than 10 µM.

Turning to `CC1(C)CCC(C)(C)c2cc(S(=O)(=O)c3cccc(CC(=O)O)c3)ccc21`, the IC50 against Cytochrome P450 26B1 [1] and against Cytochrome P450 26A1 [2] was more than 5 µM in each case.

Take `CC1(C)CCC(C)(C)c2cc(/C(COc3ccc(C(=O)O)cc3)=N/O)ccc21`: the IC50 against Cytochrome P450 26B1 [1] came out at 1.4 µM; at Cytochrome P450 26A1 [2] it was 3.5 µM.

Consider `CC1(C)CCC(C)(C)c2cc(C3(c4ccc(C(=O)O)cc4)OCCO3)ccc21`, for which, on Cytochrome P450 26B1 [6], the inhibition at 20 µM amounted to 59%.

For the compound `CC1(C)CCC(C)(C)c2cc(C(O)COc3ccc(C(=O)O)cc3)ccc21` (stereo unspecified), the IC50 against Cytochrome P450 26B1 [1] was found to be 1.4 µM; on Cytochrome P450 26A1 [2] it was 2.8 µM.

Consider `CC1(C)CCC(C)(C)c2cc(C3(c4ccc(CCC(=O)O)cc4)OCCO3)ccc21`, for which the Emax at CYP3A4 was found to be 40%. Besides, the result in series [3], in series [4], in series [5] and in series [8] was inactive. The Activity on Cytochrome P450 26A1 [7] is listed as 0.27 nM.

`CC1(C)CCC(C)(C)c2cc(C3(c4ccc(/C=C/C(=O)O)cc4)OCCO3)ccc21`: the result in series [3], in series [4] and in series [5] was inactive. In addition, at Cytochrome P450 26A1 [7], the Activity was 1.09 nM. For the same compound, the IC50 against Cytochrome P450 3A4 was 30 µM. Moreover, the inhibition at 10 µM on CYP2D6 turned out to be 49%.

Take `CC1(C)CCC(C)(C)c2cc(C3(c4ccc5cc(C(=O)O)ccc5c4)OCCO3)ccc21`: the Ratio IC50 in the series filed under Homo sapiens worked out at 10.

In the case of `CC1(C)CCC(C)(C)c2cc(Sc3cccc(CC(=O)O)c3)ccc21`, the IC50 at Cytochrome P450 26B1 [1] and at Cytochrome P450 26A1 [2] was more than 5 µM throughout.

Consider `CC1(C)CCC(C)(C)c2cc(C(=O)COc3ccc(C(=O)O)cc3)ccc21`, for which the results for the IC50 at Cytochrome P450 26B1 [1] and on Cytochrome P450 26A1 [2] were 0.93 µM and 4 µM, respectively.

As a reminder, the IC50 is the concentration that inhibits the measured activity by half. Read a high IC50 as weaker potency in that assay. Broadly, the inhibition is how much of the control response was suppressed.

These data come from ChEMBL document CHEMBL3784928, “Development and Characterization of Novel and Selective Inhibitors of Cytochrome P450 CYP26A1, the Human Liver Retinoic Acid Hydroxylase” (J Med Chem, 2016).
